Screens from PubChem BioAssay.
The list is not random: actives were taken first. Their share in the collection is about 1.9%.
DNMT1 inh: human DNMT1 methyltransferase inhibitors, primary screen, biochemical, molecular beacon, fluorescence, HinP1I cleavage, uHTS. hit rate 0.83% among 360,000. DNA (cytosine-5)-methyltransferase 1 (Homo sapiens), P26358. inhibition (reported as % activation of signal), % at 10 µM; in the data active means inhibition above about 50%
LMPTP block: LMPTP phosphatase inhibitors, primary screen, biochemical, fluorescence intensity, uHTS | hit rate 0.22% among 360,000 | Low molecular weight phosphotyrosine protein phosphatase (Homo sapiens), P24666 | inhibition, % at 20 µM | recombinant LMPTP-A, OMFP fluorogenic substrate;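 active means compounds that cut the enzyme signal by at least half of the control window in the single-dose screen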;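 further: plate controls were DMSO wells with enzyme plus substrate for no effect and substrate without enzyme for full effect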
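Test system – LMPTP-A phosphatase enzyme · Quantity – 0.625 nM LMPTP-A final · Reagent – OMFP substrate, 400 µM final · Dosing – one test concentration per compound, 20 µM, with 3% DMSO overall · Timing – 50 min enzyme reaction at room temperature, protected from light · Detection – fluorescence intensity · Controls – substrate-only low control, DMSO enzyme-plus-substrate high control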
CSN inh: inhibitors of CSN-mediated cullin deneddylation, primary screen, biochemical, fluorescence polarization, uHTS; hit rate 0.38% among 360,000; Purified CSN, SCF-Nedd8-OG deneddylation; inhibition, % at 12.5 µM; AID 651999, 2013;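 active means pattern-corrected inhibition above about 35%, with an unprinted fluorescence ratio check between 0.5 and 1.5, limit read from the data, passing the limit was not always enough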;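 further: 0% = enzyme with substrate and 100% = substrate without enzyme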
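Assay system: HEK293T-derived human Csn5 enzyme; quantity: 0.24 nM enzyme; medium: Tris/NaCl/DTT buffer, pH 7.5; also added: substrate SCFSkp2-Nedd8OG, 10 nM; doses: 12.5 µM compound; schedule: 90 min reaction at room temperature; signal: FP; read-out: % inhibition of substrate cleavage by Csn5; benchmarks: substrate-only high control, full reaction low control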
STEP inh: STEP phosphatase inhibitors, primary screen, biochemical, fluorescence intensity, uHTS; Tyrosine-protein phosphatase non-receptor type 5 (Homo sapiens), P54829; recombinant STEP, OMFP fluorogenic substrate; inhibition, % at 20 µM; hit rate 0.25% among 360,000; AID 588621, 2011;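 active means inhibition at 20 µM, scaled per plate between control wells, above about 37%, limit read from the data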;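 further: 0% = DMSO with enzyme and substrate and 100% = substrate only without enzyme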
Target sequence (P54829 whole entry, looked up): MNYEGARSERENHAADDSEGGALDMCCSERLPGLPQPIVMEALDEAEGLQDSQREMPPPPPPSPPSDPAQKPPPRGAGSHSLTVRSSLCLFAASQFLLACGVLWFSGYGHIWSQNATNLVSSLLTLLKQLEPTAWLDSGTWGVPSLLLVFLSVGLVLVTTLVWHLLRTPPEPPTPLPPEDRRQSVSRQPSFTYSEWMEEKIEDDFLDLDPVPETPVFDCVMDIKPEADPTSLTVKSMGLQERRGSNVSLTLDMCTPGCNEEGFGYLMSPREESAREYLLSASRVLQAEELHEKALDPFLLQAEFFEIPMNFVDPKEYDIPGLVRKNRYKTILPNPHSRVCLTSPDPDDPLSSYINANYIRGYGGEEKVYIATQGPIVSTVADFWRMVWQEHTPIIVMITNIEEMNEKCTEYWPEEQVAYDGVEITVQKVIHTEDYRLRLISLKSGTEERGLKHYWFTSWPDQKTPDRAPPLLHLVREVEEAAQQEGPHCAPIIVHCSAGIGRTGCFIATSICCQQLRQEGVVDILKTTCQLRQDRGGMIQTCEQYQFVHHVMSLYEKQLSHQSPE
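Material: STEP (striatal-enriched tyrosine phosphatase) enzyme, cell-free; Compound dosing: 20 µM single dose in 1% DMSO; Technique: fluorescence read at 480 nm ex / 540 nm em; Times: reaction 20 min, ambient temperature; Medium: 50 mM Bis-Tris pH 6.0 with 2.5 mM DTT and 0.005% Tween 20; Also added: OMFP at 25 µM.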
SUMO1-SIM PPI: modulators of SUMO1 protein-protein interactions, primary screen, biochemical, uHTS; Small ubiquitin-related modifier 1 (Homo sapiens), P63165; SUMO1 binding to a labelled peptide, TR-FRET, 1 h; inhibition, % at 20 µM; hit rate 0.33% among 360,000; AID 602429, 2012; in the data active means inhibition above about 37%
Scp1 inh: Scp-1 phosphatase inhibitors, primary screen, biochemical, colorimetric, uHTS; hit rate 0.88% among 340,000; AID 493091, 2011; Recombinant Scp1, phosphopeptide, malachite green phosphate absorbance; inhibition, % at 20 µM; Carboxy-terminal domain RNA polymerase II polypeptide A small phosphatase 1 (Homo …;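 active means inhibition above about 50% at 20 µM, limit read from the data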;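 further: plate controls were DMSO wells with enzyme for no effect and wells lacking enzyme for full effect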
Target sequence (Q9GZU7 76-261 limits assumed): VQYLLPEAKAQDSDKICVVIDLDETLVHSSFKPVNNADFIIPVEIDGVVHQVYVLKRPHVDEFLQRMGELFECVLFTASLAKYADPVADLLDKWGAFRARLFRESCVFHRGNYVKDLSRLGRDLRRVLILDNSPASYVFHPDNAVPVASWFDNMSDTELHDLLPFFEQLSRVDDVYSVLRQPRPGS
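Test system: SCP-1 phosphatase catalytic domain, residues 76-261 | Compound dosing: One concentration, 20 µM, with 1.0% DMSO | Schedule: 45 min room-temperature reaction, 5 min colour, 30 min stabiliser | Detection: Absorbance at 630 nm | Read-out basis: % inhibition of SCP-1 phosphate liberation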
The depositor's hits bear a star; i = inactive; · = not tested or not shown; + = active, no number.

SMILES	DNMT1 inh	LMPTP block	CSN inh	STEP inh	SUMO1-SIM PPI	Scp1 inh
Cn1c(N)nc(N)c(NC=O)c1=O	-1.6	-0.3	1.5	-0.5	5.3	·
COc1cccc(C2C(C(=O)Nc3ccccc3)=C(C)N=c3s/c(=C/c4ccc(OCC(=O)O)cc4)c(=O)n32)c1 (stereo not drawn)	1.6	1.7	-6.5	4.7	0.6	-1.8
Cc1c(C(=O)O)cccc1-c1ccc(/C=C2\SC(=O)NC2=O)o1	2.7	-3.6	4.4	5.9	16.4	12.0
N=c1c(C(=O)NCc2ccccc2)cc2c(=O)n3ccccc3nc2n1Cc1ccco1	25.6	33.6	9.2	3.2	-8.6	7.7
COc1ccc(C(=O)COC(=O)[C@@H](NS(=O)(=O)c2ccccc2)C(C)C)cc1	-2.5	0.3	-1.8	-0.9	0.6	0.0
COc1ccc(/C=N/n2cnc3c([nH]c4ccc(F)cc43)c2=O)cc1CN1CCCC1	2.8	14.4	84.5*	6.4	-8.7	-16.3
O=C(O)c1ccc(N=Cc2c(O)ccc3ccccc23)cc1	-6.3	-1.8	-1.4	-1.5	-12.7	-5.7
COc1ccc2nccnc2c1[N+](=O)[O-]	-0.8	-0.3	6.9	-3.0	-17.2	-20.4
COc1ccc(Br)cc1C1CC(=O)N2CN(Cc3ccccc3)CSC2=C1C#N (stereo not drawn)	-18.2	9.6	2.3	46.4*	5.5	-12.0
Nc1nc(Nc2cccc(F)c2)nc(NCc2ccco2)c1[N+](=O)[O-]	-6.1	3.2	2.4	-2.2	-7.9	-3.6
CC(C)(C)c1ccc(CS(=O)(=O)CC(O)CN2CCCC2=O)cc1 (stereo not drawn)	1.4	-1.5	2.0	2.3	-1.9	0.8
Cc1ccc(N2C(=S)SC3CS(=O)(=O)CC32)cc1 (stereo not drawn)	-1.0	1.4	3.1	1.4	47.1*	-5.3
COc1ccc(N/C=C\C(=O)c2ccc(Br)cc2)cc1OC	-0.6	0.3	52.9*	-6.0	-1.6	-5.7
CNc1nc(-c2ccccc2)cc(C)c1S(C)(=O)=O	-0.5	0.0	-2.7	-3.2	0.9	5.5
O=C(NN1C(=O)/C(=C/C=C/c2ccccc2)SC1=S)c1ccncc1	1.2	4.1	20.3	0.3	53.3*	-1.4
C/C(=N\S(=O)(=O)c1ccc(C)cc1)N(C)C	8.9	0.0	-3.8	-2.0	45.0*	-4.0
CCc1nc2ccccc2c(C(=O)OCC(=O)N(CCOC)c2c(N)n(Cc3ccccc3)c(=O)[nH]c2=O)c1C	0.6	-0.6	+	-3.0	2.7	-1.2
COc1ccc(C(=O)NCC(=O)N2CCN(c3ccc(F)cc3)CC2)cc1	-0.2	0.3	2.7	0.7	0.3	-5.3
Cn1nc(C(F)(F)F)cc1-c1ccc(/C=C(\C#N)C(=O)c2ccccc2)s1	10.9	0.5	67.7*	-7.2	-3.6	-0.7
O=C(O)CN(CC(=O)O)CC(=O)O	-0.5	-1.2	-1.5	0.8	1.4	-11.7
O=C1c2ccccc2C(c2nnnn2C2CCCCC2)N1CCc1ccc(O)cc1 (stereo not drawn)	·	-1.4	3.6	·	0.7	·
O=C(Nc1cccc(NC(=O)c2ccc(-c3ccc(Br)cc3)o2)c1)c1ccco1	-14.2	5.0	6.0	0.6	43.8*	-9.0
CCOc1ccc(S(=O)(=O)N(CC(=O)Nc2cccnc2)c2ccc(F)cc2)cc1	1.3	0.9	2.9	-0.1	0.4	-4.8
CN(C)c1ccc(C(C#N)c2ccccc2)nn1 (stereo not drawn)	0.4	1.4	-11.3	0.6	-2.5	-4.9
CCNc1ncnc2c1cnn2C	0.8	-1.5	2.0	2.3	4.2	-1.0
SMILES	DNMT1 inh	LMPTP block	CSN inh	STEP inh	SUMO1-SIM PPI	Scp1 inh
COc1ccc(NC(=O)CNC(=O)Cc2cccc3ccccc23)cc1	0.7	-0.1	36.6*	-0.3	3.3	-6.8
COc1cc2c(ccc3cc(OC)c(OC)c(O)c32)cc1O	84.9*	61.8*	34.9	53.2*	33.9	69.0*
COc1ccc2[nH]c3c(=O)n(/N=C/c4ccc(OC)c(CN5CCCC5)c4)c(C)nc3c2c1	11.9	7.5	62.5*	0.3	66.2*	-4.1
O=C(Cn1cc([N+](=O)[O-])cn1)NC1CCCCCC1	-1.2	0.3	-0.2	0.4	-1.2	-0.8
O=C1CCCC(O)=C1N=Nc1cccc(C(=O)O)c1	43.3	4.6	27.0	4.7	1.0	60.8*
O=C(/C=C/c1ccc(F)cc1)c1cc(Br)ccc1O	8.6	1.1	3.5	1.0	3.2	-8.4
CCN(CC(=O)NCc1cccs1)C(=O)COc1cccc(C(F)(F)F)c1	-1.6	-0.6	-0.1	-2.1	7.0	-7.5
COc1cc(CN(C2CCCCC2)S(=O)(=O)c2ccc(S(=O)(=O)N(C)C3CCCCC3)cc2)cc(OC)c1OC	0.0	2.0	-8.1	-1.5	5.1	-12.2
COc1ccc(C=NNc2ccc(S(=O)(=O)Nc3ccccc3C(=O)O)cc2[N+](=O)[O-])c(OC)c1	12.7	52.2*	-8.9	6.1	55.7*	-4.8
OC(CN1CCCCC1)c1ccc2c3c(cccc13)CC2 (stereo not drawn)	9.9	-0.2	0.1	-3.4	-15.8	-9.5
COc1ccc(-c2cc(=O)oc3c(C)c(OCC(=O)Nc4cccnc4)ccc23)cc1	14.7	20.0	89.6*	26.6	41.3*	24.7
O=C(CN1CCN(S(=O)(=O)c2ccc(Br)cc2)CC1)c1ccc(O)c(O)c1	2.5	59.0*	3.1	2.6	-6.0	4.8
Nc1ccc(OCCCc2c(N)nc(N)nc2N)cc1	29.1	87.2*	29.9	2.8	31.0	-11.0
CN(CC(=O)Nc1ccccc1Cl)C(=O)c1cccc(-n2cccc2)c1	-6.4	2.9	0.6	1.4	0.7	-6.2
CCOC(=O)c1ccccc1NC(=O)C=C(C)C	6.0	0.6	-4.3	3.8	-2.8	-1.2
Cc1ccccc1CN1C(=O)c2ccccc2S1(=O)=O	-2.3	-0.6	1.2	0.4	43.6*	-3.8
CCN(CC)c1ncnc2c1cnn2Cc1ccc(Cl)cc1	-1.9	-0.9	0.9	-1.5	21.3	-5.2
